Source: ChEMBL document CHEMBL1153560, “In vitro activities of doripenem and six comparator drugs against 423 aerobic and anaerobic bacterial isolates from infected diabetic foot wounds” (2008)

Tests used:
Type in all cases: functional
[1] = test system: Anaerocolumna aminovalerica; assay: Antibacterial activity against Clostridium aminovalericum isolated from patient with diabetic foot infection after 44 to 48 hrs by agar dilution method
Method in brief: (§1)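 CLSI M11-A7 agar dilution: serial twofold drug dilutions made on the test day and added to molten agar. Spots of 10^5 CFU were applied by replicator, with drug-free control plates inoculated before and after each set. Incubation was 44 to 48 h at 37°C in an anaerobic chamber. MIC was the lowest concentration giving no growth or a marked change in growth versus controls.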

[2] = test system: Clostridium malenominatum; assay: Antibacterial activity against Clostridium malenominatum isolated from patient with diabetic foot infection assessed as percent resistant isolates after 44 to 48 hrs by agar dilution method
Method in brief: (§2)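 Agar dilution per CLSI M11-A7. Twofold drug dilutions made on the test day and added to molten agar. Replicator-applied inoculum of 10^5 CFU/spot. Drug-free control plates inoculated before and after each drug set. Incubation at 37°C for 44 to 48 h, anaerobic chamber. MIC taken as the lowest concentration giving no growth or a marked change in growth versus controls.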

Cutibacterium acnes [3] = assay: Antibacterial activity against Propionibacterium acnes isolated from patient with diabetic foot infection after 44 to 48 hrs by agar dilution method; method in brief: as §1
Anaerococcus vaginalis [4] = assay: Antibacterial activity against Anaerococcus vaginalis isolated from patient with diabetic foot infection after 44 to 48 hrs by agar dilution method; method in brief: as §1
[5] = test system: Bacteroides thetaiotaomicron; assay: Antibacterial activity against Bacteroides thetaiotaomicron isolated from patient with diabetic foot infection after 44 to 48 hrs by agar dilution method; method in brief: as §1
Bacteroides uniformis = assay: Antibacterial activity against Bacteroides uniformis isolated from patient with diabetic foot infection after 44 to 48 hrs by agar dilution method; method in brief: as §1
[Clostridium] innocuum [6] = Antibacterial activity against Clostridium innocuum isolated from patient with diabetic foot infection assessed as percent resistant isolates after 44 to 48 hrs by agar dilution method; method in brief: as §2
Parvimonas micra = assay: Antibacterial activity against Peptostreptococcus micros isolated from patient with diabetic foot infection assessed as percent resistant isolates after 44 to 48 hrs by agar dilution method; method in brief: as §2
Lacrimispora sphenoides = assay: Antibacterial activity against Clostridium sphenoides isolated from patient with diabetic foot infection after 44 to 48 hrs by agar dilution method; method in brief: as §1
[7] = test system: Enterocloster clostridioformis; assay: Antibacterial activity against Clostridium clostridioforme isolated from patient with diabetic foot infection after 44 to 48 hrs by agar dilution method; method in brief: as §1
[8] = test system: Parabacteroides distasonis; assay: Antibacterial activity against Parabacteroides distasonis isolated from patient with diabetic foot infection after 44 to 48 hrs by agar dilution method; method in brief: as §1
Bacteroides ovatus = assay: Antibacterial activity against Bacteroides ovatus isolated from patient with diabetic foot infection after 44 to 48 hrs by agar dilution method; method in brief: as §1
Bacteroides fragilis [9] = assay: Antibacterial activity against Bacteroides fragilis isolated from patient with diabetic foot infection after 44 to 48 hrs by agar dilution method; method in brief: as §1
Bacteroides stercoris = assay: Antibacterial activity against Bacteroides stercoris isolated from patient with diabetic foot infection assessed as percent resistant isolates after 44 to 48 hrs by agar dilution method; method in brief: as §2
[10] = test system: Porphyromonas asaccharolytica; assay: Antibacterial activity against Porphyromonas asaccharolyticus isolated from patient with diabetic foot infection after 44 to 48 hrs by agar dilution method; method in brief: as §1
[11] = test system: Anaerocolumna aminovalerica; assay: Antibacterial activity against Clostridium aminovalericum isolated from patient with diabetic foot infection assessed as percent resistant isolates after 44 to 48 hrs by agar dilution method; method in brief: as §2
[12] = test system: Peptostreptococcus anaerobius; assay: Antibacterial activity against Peptostreptococcus anaerobius isolated from patient with diabetic foot infection after 44 to 48 hrs by agar dilution method; method in brief: as §1
[Clostridium] innocuum [13] = Antibacterial activity against Clostridium innocuum isolated from patient with diabetic foot infection after 44 to 48 hrs by agar dilution method; method in brief: as §1
Clostridium cadaveris = assay: Antibacterial activity against Clostridium cadaveris isolated from patient with diabetic foot infection assessed as percent resistant isolates after 44 to 48 hrs by agar dilution method; method in brief: as §2
Prevotella bivia [14] = assay: Antibacterial activity against Prevotella bivia isolated from patient with diabetic foot infection assessed as percent resistant isolates after 44 to 48 hrs by agar dilution method; method in brief: as §2
Anaerococcus vaginalis [15] = assay: Antibacterial activity against Anaerococcus vaginalis isolated from patient with diabetic foot infection assessed as percent resistant isolates after 44 to 48 hrs by agar dilution method; method in brief: as §2
Finegoldia magna = assay: Antibacterial activity against Finegoldia magna isolated from patient with diabetic foot infection after 44 to 48 hrs by agar dilution method; method in brief: as §1
Parabacteroides merdae = assay: Antibacterial activity against Parabacteroides merdae isolated from patient with diabetic foot infection after 44 to 48 hrs by agar dilution method; method in brief: as §1
[16] = test system: Bacteroides thetaiotaomicron; assay: Antibacterial activity against Bacteroides thetaiotaomicron isolated from patient with diabetic foot infection assessed as percent resistant isolates after 44 to 48 hrs by agar dilution method; method in brief: as §2
[17] = test system: Peptoniphilus asaccharolyticus; assay: Antibacterial activity against Peptoniphilus asaccharolyticus isolated from patient with diabetic foot infection after 44 to 48 hrs by agar dilution method; method in brief: as §1
[18] = test system: Porphyromonas asaccharolytica; assay: Antibacterial activity against Porphyromonas asaccharolyticus isolated from patient with diabetic foot infection assessed as percent resistant isolates after 44 to 48 hrs by agar dilution method; method in brief: as §2
Bacteroides fragilis [19] = assay: Antibacterial activity against Bacteroides fragilis isolated from patient with diabetic foot infection assessed as percent resistant isolates after 44 to 48 hrs by agar dilution method; method in brief: as §2
Anaerococcus tetradius [20] = assay: Antibacterial activity against Anaerococcus tetradius isolated from patient with diabetic foot infection after 44 to 48 hrs by agar dilution method; method in brief: as §1
[21] = test system: Peptostreptococcus anaerobius; assay: Antibacterial activity against Peptostreptococcus anaerobius isolated from patient with diabetic foot infection assessed as percent resistant isolates after 44 to 48 hrs by agar dilution method; method in brief: as §2
Prevotella bivia [22] = assay: Antibacterial activity against Prevotella bivia isolated from patient with diabetic foot infection after 44 to 48 hrs by agar dilution method; method in brief: as §1
Porphyromonas somerae = assay: Antibacterial activity against Porphyromonas somerae isolated from patient with diabetic foot infection assessed as percent resistant isolates after 44 to 48 hrs by agar dilution method; method in brief: as §2
Anaerococcus prevotii = assay: Antibacterial activity against Anaerococcus prevotii isolated from patient with diabetic foot infection assessed as percent resistant isolates after 44 to 48 hrs by agar dilution method; method in brief: as §2
Clostridium perfringens = assay: Antibacterial activity against Clostridium perfringens isolated from patient with diabetic foot infection after 44 to 48 hrs by agar dilution method; method in brief: as §2
Cutibacterium acnes [23] = assay: Antibacterial activity against Propionibacterium acnes isolated from patient with diabetic foot infection assessed as percent resistant isolates after 44 to 48 hrs by agar dilution method; method in brief: as §2
[24] = test system: Peptoniphilus asaccharolyticus; assay: Antibacterial activity against Peptoniphilus asaccharolyticus isolated from patient with diabetic foot infection assessed as percent resistant isolates after 44 to 48 hrs by agar dilution method; method in brief: as §2
Anaerococcus tetradius [25] = assay: Antibacterial activity against Anaerococcus tetradius isolated from patient with diabetic foot infection assessed as percent resistant isolates after 44 to 48 hrs by agar dilution method; method in brief: as §2
[26] = test system: Clostridium malenominatum; assay: Antibacterial activity against Clostridium malenominatum isolated from patient with diabetic foot infection after 44 to 48 hrs by agar dilution method; method in brief: as §1

C[C@@H](O)[C@H]1C(=O)N2C(C(=O)O)=C(S[C@@H]3CN[C@H](C(=O)N(C)C)C3)[C@H](C)[C@H]12 [MEROPENEM]
≤ 0.015 µg/mL: MIC50 [10] | MIC90 [10] | MIC50 [17] | MIC50 (Clostridium perfringens) | MIC90 (Clostridium perfringens)
1 µg/mL: MIC90 [1] | MIC90 [5] | MIC90 (Bacteroides uniformis) | MIC90 (Lacrimispora sphenoides) | MIC90 [7] | MIC90 [8] | MIC90 (Bacteroides ovatus) | MIC90 ([Clostridium] innocuum [13]) | MIC90 (Parabacteroides merdae) | MIC90 [26]
0.125 µg/mL: MIC50 (Cutibacterium acnes [3]) | MIC90 (Anaerococcus vaginalis [4]) | MIC50 (Bacteroides fragilis [9]) | MIC50 [12] | MIC90 (Finegoldia magna) | MIC90 [17] | MIC90 (Anaerococcus tetradius [20]) | MIC90 (Prevotella bivia [22])
0.25 µg/mL: MIC90 (Cutibacterium acnes [3]) | MIC50 [5] | MIC50 (Bacteroides uniformis) | MIC50 [8] | MIC50 (Bacteroides ovatus) | MIC90 (Bacteroides fragilis [9]) | MIC90 [12] | MIC50 (Parabacteroides merdae)
0.06 µg/mL: MIC50 [1] | MIC50 (Lacrimispora sphenoides) | MIC50 [7] | MIC50 ([Clostridium] innocuum [13]) | MIC50 (Finegoldia magna) | MIC50 (Prevotella bivia [22]) | MIC50 [26]
0.03 µg/mL: MIC50 (Anaerococcus vaginalis [4]) | MIC50 (Anaerococcus tetradius [20])
0%: Activity [2] | Activity ([Clostridium] innocuum [6]) | Activity (Parvimonas micra) | Activity (Bacteroides stercoris) | Activity [11] | Activity (Clostridium cadaveris) | Activity (Prevotella bivia [14]) | Activity (Anaerococcus vaginalis [15]) | Activity [16] | Activity [18] | Activity (Bacteroides fragilis [19]) | Activity [21] | Activity (Porphyromonas somerae) | Activity (Anaerococcus prevotii) | Activity (Cutibacterium acnes [23]) | Activity [24] | Activity (Anaerococcus tetradius [25])

Cc1ncc([N+](=O)[O-])n1CCO [METRONIDAZOLE]
100%: Activity (Cutibacterium acnes [23])
2 µg/mL: MIC90 [17]
0.25 µg/mL: MIC90 [1] | MIC90 (Lacrimispora sphenoides) | MIC90 [7] | MIC90 [10] | MIC50 [12] | MIC90 ([Clostridium] innocuum [13]) | MIC90 [26]
4 µg/mL: MIC50 (Prevotella bivia [22]) | MIC90 (Prevotella bivia [22])
0.5 µg/mL: MIC50 (Anaerococcus vaginalis [4]) | MIC50 [5] | MIC50 (Bacteroides uniformis) | MIC50 [8] | MIC50 (Bacteroides ovatus) | MIC50 (Bacteroides fragilis [9]) | MIC50 (Finegoldia magna) | MIC50 (Parabacteroides merdae) | MIC50 [17] | MIC50 (Anaerococcus tetradius [20])
1 µg/mL: MIC90 [5] | MIC90 (Bacteroides uniformis) | MIC90 [8] | MIC90 (Bacteroides ovatus) | MIC90 (Bacteroides fragilis [9]) | MIC90 [12] | MIC90 (Finegoldia magna) | MIC90 (Parabacteroides merdae) | MIC90 (Anaerococcus tetradius [20]) | MIC50 (Clostridium perfringens) | MIC90 (Clostridium perfringens)
> 32 µg/mL: MIC50 (Cutibacterium acnes [3]) | MIC90 (Cutibacterium acnes [3])
0.05 µg/mL: MIC50 [10]
0.125 µg/mL: MIC50 [1] | MIC50 (Lacrimispora sphenoides) | MIC50 [7] | MIC50 ([Clostridium] innocuum [13]) | MIC50 [26]
0%: Activity [2] | Activity ([Clostridium] innocuum [6]) | Activity (Parvimonas micra) | Activity (Bacteroides stercoris) | Activity [11] | Activity (Clostridium cadaveris) | Activity (Prevotella bivia [14]) | Activity (Anaerococcus vaginalis [15]) | Activity [16] | Activity [18] | Activity (Bacteroides fragilis [19]) | Activity [21] | Activity (Porphyromonas somerae) | Activity (Anaerococcus prevotii) | Activity [24] | Activity (Anaerococcus tetradius [25])
